As usually defined, the inhibition is the drop in the measured response relative to a control, in per cent.

For assay [1], the target named is Cannabinoid receptor 1 (Homo sapiens) (UniProt P21554). The assay is described as follows: Negative allosteric modulator activity at CB1 receptor (unknown origin) expressed in HEK293 cell membrane assessed as equilibrium dissociation constant using [3H]-CP55940 as radiolabelled orthosteric agonist incubated for 60 mins by liquid scintillation counting analysis. Format: cell membranes. The conditions noted are these: filed as negative allosteric modulator. A digest of the protocol: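 HEK293 cells transiently transfected with CB1 (calcium phosphate), harvested at 24 h; membranes from nitrogen cavitation and 100,000 g pellet, kept in TME buffer (pH 7.4) with 7% sucrose. 4 µg membrane incubated 60 min with [3H]CP55940 at about its Kd in TME plus 0.1% fatty acid-free BSA. Nonspecific binding taken with 1 µM unlabeled CP55,940; filtration on GF/C. At least three experiments, each in duplicate.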
Chain of Cannabinoid receptor 1 (Homo sapiens) (P21554 whole entry): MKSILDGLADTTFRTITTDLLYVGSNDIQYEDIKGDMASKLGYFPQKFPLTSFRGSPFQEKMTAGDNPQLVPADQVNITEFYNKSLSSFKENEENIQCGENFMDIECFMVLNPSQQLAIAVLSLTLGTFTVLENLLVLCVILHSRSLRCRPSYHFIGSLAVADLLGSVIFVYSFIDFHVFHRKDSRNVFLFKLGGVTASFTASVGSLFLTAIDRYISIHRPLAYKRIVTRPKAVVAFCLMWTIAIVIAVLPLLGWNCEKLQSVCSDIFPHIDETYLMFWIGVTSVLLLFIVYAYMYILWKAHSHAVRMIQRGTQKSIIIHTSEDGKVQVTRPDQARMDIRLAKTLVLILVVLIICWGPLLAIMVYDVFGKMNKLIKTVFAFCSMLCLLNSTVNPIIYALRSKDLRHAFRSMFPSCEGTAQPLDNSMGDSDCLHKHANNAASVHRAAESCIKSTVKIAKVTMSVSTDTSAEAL

The target is the same in assay [2]. The assay is described as follows: Negative allosteric modulator activity at CB1 receptor (unknown origin) expressed in HEK293 cell membrane assessed as reduction in CP55,940-induced [35S]GTPgammaS binding by measuring Emax of CP55,940 at 3.2 uM incubated for 60 mins by liquid scintillation counting analysis (reference value: 68.9 +/-1.7 fmol/mg). Format: functional, cell membranes. The conditions noted are these: filed as negative allosteric modulator.

The target is the same in assay [3]. The assay is described as follows: Negative allosteric modulator activity at CB1 receptor (unknown origin) expressed in HEK293 cell membrane assessed as reduction in CP55,940-induced [35S]GTPgammaS binding at 10 uM incubated for 60 mins by liquid scintillation counting analysis. Format: functional, cell membranes. As to conditions: filed as negative allosteric modulator. For orientation: GTPγS is a poorly hydrolysed GTP analogue; its binding reports G protein activation.

For assay [4] the target is unchanged. The assay is described as follows: Negative allosteric modulator activity at CB1 receptor (unknown origin) expressed in HEK293 cell membrane assessed as reduction in CP55,940-induced [35S]GTPgammaS binding incubated for 60 mins by liquid scintillation counting analysis. The format is functional, cell membranes. As to conditions: filed as negative allosteric modulator, dose 3.2-10 µM.

`[N-]=[N+]=NCc1c(C(=O)NCCc2ccc(N3CCCCC3)cc2)[nH]c2ccc(Cl)cc12`: the Kb in assay [1] stood at 784 nM.

For the compound `CN(C)c1ccc(CCNC(=O)c2[nH]c3ccc(Cl)cc3c2CN=[N+]=[N-])cc1`, the Emax in assay [2] was determined as 31.1 fmol/mg. Also, the results for the inhibition in assay [3] and in assay [4] were 100% and “Dose-dependent effect”, respectively. For the same compound, in assay [1], the Kb worked out at 200 nM.

With `[N-]=[N+]=NCc1c(C(=O)NCCc2ccc(C(=O)c3ccccc3)cc2)[nH]c2ccc(Cl)cc12`, the Kb in assay [1] worked out at 6310 nM.

As for `CCc1c(C(=O)NCCc2ccc(C(=O)c3ccccc3)cc2)[nH]c2ccc(Cl)cc12`, in assay [2], the Emax was determined as 41.3 fmol/mg. In addition, the values for the inhibition in assay [3] and in assay [4] were 100% and “Dose-dependent effect”, respectively. For the same compound, the Kb in assay [1] is 254 nM.

As to `CCCCCc1c(C(=O)NCCc2ccc(C(=O)c3ccccc3)cc2)[nH]c2ccc(Cl)cc12`, in assay [2], the Emax turned out to be 27 fmol/mg. The inhibition in assay [3] is 100%; in assay [4], “Dose-dependent effect”. In addition, the Kb in assay [1] stood at 559 nM.

Turning to `CCCCCCc1c(C(=O)NCCc2ccc(N=[N+]=[N-])cc2)[nH]c2ccc(Cl)cc12`, the Emax in assay [2] turned out to be 34.1 fmol/mg. Moreover, the inhibition in assay [3] is 100%; in assay [4], “Dose-dependent effect”. Further, in assay [1], the Kb was found to be 314 nM.

On to `CCCCCCc1c(C(=O)NCCc2ccc(C3(C(F)(F)F)N=N3)cc2)[nH]c2ccc(Cl)cc12`, for which the Kb in assay [1] came to 3280 nM.

Source of the values: ChEMBL document CHEMBL4715743, “Synthesis and biological evaluation of indole-2-carboxamides bearing photoactivatable functionalities as novel allosteric modulators for the cannabinoid CB1 receptor” (Eur J Med Chem, 2016).
